In article PMC5987874 (The Journal of General Physiology, 2018):
Changes are numbered by the printed parent chain. Read-outs that look alike come from different tables or passages of the source.

Experiments:
[1] = biological target: T1, human Hv1 D123H-H140A (Homo sapiens, UniProt Q96D96, D123H/H140A); assay: Whole-cell voltage clamp, Zn^2+ modulation of GAQ gating; format: cell-based
T1 sequence (Q96D96 1-273 D123H/H140A): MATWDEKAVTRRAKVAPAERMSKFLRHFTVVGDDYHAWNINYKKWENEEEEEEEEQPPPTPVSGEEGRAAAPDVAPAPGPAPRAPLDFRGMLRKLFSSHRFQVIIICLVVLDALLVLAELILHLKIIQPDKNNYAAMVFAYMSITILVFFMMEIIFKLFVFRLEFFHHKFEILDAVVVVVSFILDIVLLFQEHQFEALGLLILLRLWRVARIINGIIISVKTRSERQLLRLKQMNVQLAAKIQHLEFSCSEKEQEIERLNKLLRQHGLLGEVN
Outline: (§1)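 Whole-cell patch clamp at ~21°C. Pipette and bath (mM): ~80 TMA-MeSO3, 100 Bis-Tris, 8 HCl, pH 6.5, 310–320 mOsm. ZnCl2 was diluted into bath solution and applied by gravity superfusion, at least 2 min per change. Test step voltage was set per construct from its V0.5. G_STEP = end-of-step current/(V−V_REV). Effect = 1 − G_Zn/G_control, fitted to the Hill equation. IC50 and nH are means ± SEM from separate cells. ΔpIC50 was tested by unpaired t test, P<0.05.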

[2] = biological target: T2, human Hv1 E119H-H140A (Homo sapiens, UniProt Q96D96, E119H/H140A); assay: as above; format: cell-based
T2 sequence (Q96D96 1-273 E119H/H140A): T1 sequence (Q96D96 1-273 D123H/H140A) with E119H, H123D
Outline: as §1

[3] = biological target: T3, human Hv1 H140A-D185H (Homo sapiens, UniProt Q96D96, D185H/H140A); assay: as above; format: cell-based
T3 sequence (Q96D96 1-273 H140A/D185H): T1 sequence (Q96D96 1-273 D123H/H140A) with H123D, D185H
Outline: as §1

[4] = biological target: T4, human Hv1 E119H-H193A (Homo sapiens, UniProt Q96D96, E119H/H193A); assay: as above; format: cell-based
T4 sequence (Q96D96 1-273 E119H/H193A): T1 sequence (Q96D96 1-273 D123H/H140A) with E119H, H123D, A140H, H193A
Outline: as §1

[5] = biological target: T5, human Hv1 H140A-H193A (Homo sapiens, UniProt Q96D96, H140A/H193A); assay: as above; format: cell-based
T5 sequence (Q96D96 1-273 H140A/H193A): T1 sequence (Q96D96 1-273 D123H/H140A) with H123D, H193A
Outline: as §1

[6] = biological target: T5, human Hv1 H140A-H193A; details: double mutant; ref Ramsey et al., 2006; cited from earlier work
[7] = biological target: T6, human Hv1 H140A (H^2.40A) (Homo sapiens, UniProt Q96D96, H140A); assay: Whole-cell voltage clamp, Zn^2+ modulation of GAQ gating; format: cell-based
T6 sequence (Q96D96 1-273 H140A): T1 sequence (Q96D96 1-273 D123H/H140A) with H123D
Outline: as §1

[8] = VSTEP 120 mV, calculated as log (IC50)
[9] = read-out: IC50, fit of the mean data to a Hill function, Fig. 4A
[10] = VSTEP 100 mV, calculated as log (IC50)
[11] = read-out: IC50, fit of the mean data to a Hill function, Fig. 2C

Mean ΔpIC50 = (pIC50_1 - pIC50_2) ([1]; D123H-H140A vs H140A): 0.36
nH, fit of the mean data to a Hill function ([1]; Fig. 4B): 0.5
Hill value ([1]; VSTEP 80 mV): 0.58
pIC50 ([1]; VSTEP 80 mV, calculated as log (IC50)): −4.78
IC50 ([1]; read-out: IC50, fit of the mean data to a Hill function, Fig. 4B): 20.5 µM
IC50 ([1]; read-out: Mean IC50 @ VSTEP, VSTEP 80 mV, pH 6.5, mean of fits in separate cells): 18 µM
Mean ΔpIC50 = (pIC50_1 - pIC50_2) ([2]; E119H-H140A vs H140A): 1.81
nH, fit of the mean data to a Hill function ([2]; Fig. 4A): 1.2
Hill value ([2]; VSTEP 120 mV): 2.09
pIC50 [2, 8]: 6.23
IC50 [2, 9]: 0.67 µM
nH, fit of the mean data to a Hill function ([3]; Fig. 4D): 0.6
Mean ΔpIC50 = (pIC50_1 - pIC50_2) ([3]; H140A-D185H vs D185H): −0.42
Mean ΔpIC50 = (pIC50_1 - pIC50_2) ([3]; H140A-D185H vs H140A): 0.54
Hill value ([3]; VSTEP 120 mV): 0.81
pIC50 [3, 8]: −4.96
IC50 ([3]; read-out: IC50, fit of the mean data to a Hill function, Fig. 4D): 18 µM
Mean ΔpIC50 = (pIC50_1 - pIC50_2) ([4]; E119H-H193A vs H193A): 1.38
nH, fit of the mean data to a Hill function ([4]; Fig. 4A): 0.7
Hill value ([4]; VSTEP 100 mV): 0.86
pIC50 [4, 10]: 5.45
IC50 [4, 9]: 4.2 µM
nH, fit of the mean data to a Hill function ([5]; Fig. 2C): 1.5
Mean ΔpIC50 = (pIC50_1 - pIC50_2) ([5]; H140A-H193A vs H140A): −1.65
Mean ΔpIC50 = (pIC50_1 - pIC50_2) ([5]; H140A-H193A vs H193A): −1.30
Mean ΔpIC50 = (pIC50_1 - pIC50_2) ([5]; H140A-H193A vs WT): −2.68
Hill value ([5]; VSTEP 100 mV): 1.57
IC50 ([5]; VSTEP 100 mV): 1700 ± 300 µM
pIC50 [5, 10]: −2.76
IC50 [5, 11]: 1740 µM
nH, fit of the mean data to a Hill function ([7]; Fig. 2C): 0.7
Mean ΔpIC50 = (pIC50_1 - pIC50_2) ([7]; H140A vs WT): −1.02
Hill value ([7]; VSTEP 100 mV): 0.67
pIC50 [7, 10]: −4.41
IC50 [7, 11]: 39 µM
SMILES: [Cl-].[Cl-].[Zn+2] [Zn^2+, ZnCl2]
Zn^2+ sensitivity [6]: essentially insensitive to submillimolar
